Measurements taken from ChEMBL document CHEMBL5058577, “EUbOPEN Chemogenomics Library 2 (Multiplex)” (2022).

System: HEK-293T
Experiment: Multiplex assay against HEK293T
Format: toxicity, cell-based
Conditions: human
Procedure, shortened: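 At seeding, live cells were stained with Hoechst33342, BioTracker Green Microtubule Cytoskeleton Dye, MitoTracker Red and Annexin V Alexa Fluor 680. After compound addition they were imaged on a CQ1 microscope at 37°C and 5% CO2, and CellPathfinder machine-learning gating sorted them into Hoechst high-intensity objects or normal cells, with normal cells further split into healthy, pyknosed or fragmented nuclei and pyknosed cells into mitotic or apoptotic. Tubulin, mitochondrial-mass and membrane-permeability phenotypes are given as per cents of cells with healthy nuclei.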

[1] = 12 h, 1 µM, compound concentration 1 uM, replicate 1
[2] = 12 h, 1 µM, compound concentration 1 uM, replicate 2
[3] = 12 h, 10 µM, compound concentration 10 uM, replicate 1
[4] = 12 h, 10 µM, compound concentration 10 uM, replicate 2
[5] = 24 h, 1 µM, compound concentration 1 uM, replicate 1
[6] = 24 h, 1 µM, compound concentration 1 uM, replicate 2
[7] = 24 h, 10 µM, compound concentration 10 uM, replicate 1
[8] = 24 h, 10 µM, compound concentration 10 uM, replicate 2
[9] = 48 h, 1 µM, compound concentration 1 uM, replicate 1
[10] = 48 h, 1 µM, compound concentration 1 uM, replicate 2
[11] = 48 h, 10 µM, compound concentration 10 uM, replicate 1
[12] = 48 h, 10 µM, compound concentration 10 uM, replicate 2

Cc1cc(=O)n(C)c2cc(N3C(=O)CC[C@H](NS(=O)(=O)CC(C)C)[C@H]3c3ccc(Cl)cc3)ccc12
Population Apoptotic (%) [1]: 43%
Population Fragmented Nuclei (%) [1]: 7%
Population Healthy Nuclei (%) [1]: 83%
Population Hoechst High Intensity Objects (%) [1]: 8%
Population Membrane Permeable-Phenotype (%) [1]: 0%
Population Mitochondria Different-Phenotype (%) [1]: 41%
Population Mitotic Cells (%) [1]: 56%
Population Normal (%) [1]: 91%
Population Pyknosed Nuclei (%) [1]: 8%
Population Tubulin-Different-Phenotype (%) [1]: 32%
Total Cell Count [1]: 454
Population Apoptotic (%) [2]: 63%
Population Fragmented Nuclei (%) [2]: 6%
Population Healthy Nuclei (%) [2]: 78%
Population Hoechst High Intensity Objects (%) [2]: 6%
Population Mitochondria Different-Phenotype (%) [2]: 53%
Population Mitotic Cells (%) [2]: 36%
Population Normal (%) [2]: 93%
Population Pyknosed Nuclei (%) [2]: 14%
Population Tubulin-Different-Phenotype (%) [2]: 14%
Total Cell Count [2]: 265
Population Apoptotic (%) [3]: 47%
Population Fragmented Nuclei (%) [3]: 4%
Population Healthy Nuclei (%) [3]: 70%
Population Hoechst High Intensity Objects (%) [3]: 11%
Population Membrane Permeable-Phenotype (%) [3]: 0%
Population Mitochondria Different-Phenotype (%) [3]: 75%
Population Mitotic Cells (%) [3]: 52%
Population Normal (%) [3]: 88%
Population Pyknosed Nuclei (%) [3]: 24%
Population Tubulin-Different-Phenotype (%) [3]: 81%
Total Cell Count [3]: 368
Population Apoptotic (%) [4]: 50%
Population Fragmented Nuclei (%) [4]: 6%
Population Healthy Nuclei (%) [4]: 66%
Population Hoechst High Intensity Objects (%) [4]: 16%
Population Mitochondria Different-Phenotype (%) [4]: 86%
Population Mitotic Cells (%) [4]: 49%
Population Normal (%) [4]: 83%
Population Pyknosed Nuclei (%) [4]: 27%
Population Tubulin-Different-Phenotype (%) [4]: 66%
Total Cell Count [4]: 331
Population Apoptotic (%) [5]: 33%
Population Fragmented Nuclei (%) [5]: 9%
Population Healthy Nuclei (%) [5]: 81%
Population Hoechst High Intensity Objects (%) [5]: 4%
Population Membrane Permeable-Phenotype (%) [5]: 0%
Population Mitochondria Different-Phenotype (%) [5]: 25%
Population Mitotic Cells (%) [5]: 66%
Population Normal (%) [5]: 95%
Population Pyknosed Nuclei (%) [5]: 9%
Population Tubulin-Different-Phenotype (%) [5]: 19%
Total Cell Count [5]: 646
Population Apoptotic (%) [6]: 36%
Population Fragmented Nuclei (%) [6]: 4%
Population Healthy Nuclei (%) [6]: 82%
Population Hoechst High Intensity Objects (%) [6]: 5%
Population Membrane Permeable-Phenotype (%) [6]: 1%
Population Mitochondria Different-Phenotype (%) [6]: 42%
Population Mitotic Cells (%) [6]: 63%
Population Normal (%) [6]: 94%
Population Pyknosed Nuclei (%) [6]: 13%
Population Tubulin-Different-Phenotype (%) [6]: 17%
Total Cell Count [6]: 327
Population Apoptotic (%) [7]: 34%
Population Fragmented Nuclei (%) [7]: 7%
Population Healthy Nuclei (%) [7]: 72%
Population Hoechst High Intensity Objects (%) [7]: 9%
Population Membrane Permeable-Phenotype (%) [7]: 0%
Population Mitochondria Different-Phenotype (%) [7]: 67%
Population Mitotic Cells (%) [7]: 65%
Population Normal (%) [7]: 90%
Population Pyknosed Nuclei (%) [7]: 19%
Population Tubulin-Different-Phenotype (%) [7]: 67%
Total Cell Count [7]: 419
Population Apoptotic (%) [8]: 76%
Population Fragmented Nuclei (%) [8]: 8%
Population Healthy Nuclei (%) [8]: 67%
Population Hoechst High Intensity Objects (%) [8]: 22%
Population Mitochondria Different-Phenotype (%) [8]: 85%
Population Mitotic Cells (%) [8]: 23%
Population Normal (%) [8]: 77%
Population Pyknosed Nuclei (%) [8]: 23%
Population Tubulin-Different-Phenotype (%) [8]: 71%
Total Cell Count [8]: 328
Population Apoptotic (%) [9]: 25%
Population Fragmented Nuclei (%) [9]: 14%
Population Healthy Nuclei (%) [9]: 78%
Population Hoechst High Intensity Objects (%) [9]: 3%
Population Membrane Permeable-Phenotype (%) [9]: 0%
Population Mitochondria Different-Phenotype (%) [9]: 17%
Population Mitotic Cells (%) [9]: 74%
Population Normal (%) [9]: 96%
Population Pyknosed Nuclei (%) [9]: 6%
Population Tubulin-Different-Phenotype (%) [9]: 15%
Total Cell Count [9]: 985
Population Apoptotic (%) [10]: 31%
Population Fragmented Nuclei (%) [10]: 11%
Population Healthy Nuclei (%) [10]: 79%
Population Hoechst High Intensity Objects (%) [10]: 7%
Population Mitochondria Different-Phenotype (%) [10]: 20%
Population Mitotic Cells (%) [10]: 68%
Population Normal (%) [10]: 92%
Population Pyknosed Nuclei (%) [10]: 9%
Population Tubulin-Different-Phenotype (%) [10]: 17%
Total Cell Count [10]: 454
Population Apoptotic (%) [11]: 56%
Population Fragmented Nuclei (%) [11]: 12%
Population Healthy Nuclei (%) [11]: 77%
Population Hoechst High Intensity Objects (%) [11]: 10%
Population Membrane Permeable-Phenotype (%) [11]: 1%
Population Mitochondria Different-Phenotype (%) [11]: 67%
Population Mitotic Cells (%) [11]: 43%
Population Normal (%) [11]: 89%
Population Pyknosed Nuclei (%) [11]: 10%
Population Tubulin-Different-Phenotype (%) [11]: 58%
Total Cell Count [11]: 548
Population Apoptotic (%) [12]: 66%
Population Healthy Nuclei (%) [12]: 67%
Population Hoechst High Intensity Objects (%) [12]: 19%
Population Membrane Permeable-Phenotype (%) [12]: 0%
Population Mitochondria Different-Phenotype (%) [12]: 76%
Population Mitotic Cells (%) [12]: 33%
Population Normal (%) [12]: 80%
Population Pyknosed Nuclei (%) [12]: 19%
Population Tubulin-Different-Phenotype (%) [12]: 56%
Total Cell Count [12]: 371
